For 97 molecules, cytotoxicity results are on record in ChEMBL document CHEMBL4513216, “Probing the Open Global Health Chemical Diversity Library for Multistage-Active Starting Points for Next-Generation Antimalarials” (ACS Infect Dis, 2020).

Molecules are shown by their SMILES.

A short description of this data set: Toxicity liver stage against HepG2, at 10uM. The data set is classed as cell-based. Also on record: test concentration 10 uM, cell line HepG2-A16-CD81EGFP. The note with it: human, HepG2-A16-CD81EGFP cells; read-out: INHIBITION
The method, boiled down:
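Uninfected HepG2-A16-CD81EGFP cells, 3 × 10^3 per well, 1536-well, plated on prespotted compound at 10 μM final, parasite-free screening media added to match infected plates; puromycin 10 μM positive, DMSO 0.5% negative; run in parallel with 48 h PbLuc assay at 37 °C, 5% CO2; viability by CellTiter-Glo luminescence, normalized to controls.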
Consider `COC(=O)CNC(=O)c1cn(-c2ccccn2)c(=O)c2ccccc12`, for which the cytotoxicity at 10 µM was found to be 0.0537%.
The figure for `CS(=O)(=O)CC1(CNc2ccc(C#N)c(C(F)(F)F)c2)CC1` is 9.95%; for `CC(Cc1ccccc1F)NC(=O)CCC1=NC(=C2N=CN=N2)NO1` (configuration not stated) it is 7.69%; for `OCC(O)CSCc1nnc(-c2cccc(F)c2)o1` (configuration not stated) it is 15.4%.
The figure for `CN(C)C(C(=O)NCC1(N(C)C)CCOCC1)c1ccccc1F` (configuration not stated) is 2.2%.
As for `Cn1c(Cn2ccnc2)nnc1C1CCCN(CC(C)(C)C)C1` (configuration not stated), the figure is 3.89%.
As to `Cc1nc(NCC2CC2)nc2c1COCC21CCN(C)C1` (configuration not stated), the cytotoxicity at 10 µM was -0.722%.
The figure for `c1cncc(CNc2ncnc3c2CCN(Cc2ccsc2)CC3)c1` is 7.91%; for `O=C1CC[C@H]2[C@H](CCN2c2ncccn2)N1c1ccccc1` it is 5.77%; for `COCCn1cc(C(=O)N2CCCC2c2cnn(C)c2)ccc1=O` (configuration not stated) it is 5.92%.
As to `O=C(N1CCCC1)N1CC[C@H]2OCC[C@@]2(COc2ncccc2F)C1`, the cytotoxicity at 10 µM is -151%.
In the case of `O=c1ccc(-c2cccs2)nn1CN1CCOC(c2ccccc2)C1` (configuration not stated), the cytotoxicity at 10 µM was 7.57%.
As for `CS(=O)(=O)Nc1cccc(CNC(=O)c2cccs2)c1`, the figure is 3.86%; as for `O=C(CC1CC1)N[C@@H]1CN(Cc2ccncc2)C[C@@H]2CCCO[C@@H]21`, -7.96%.
As for `CCC1=N[C@@]2(CC[C@@H]3CN(CC(=O)N(C)C)C[C@@H]32)C(=O)N1CC1CC1`, the figure is -3.5%; as for `COc1c(CNC(c2ccc(F)cc2)c2nccn2C)c(C)nn1C` (configuration not stated), -12.7%.
On to `Cc1ccc(NC(=O)NCC2CCS(=O)(=O)C2)cc1Cl` (configuration not stated), for which the cytotoxicity at 10 µM worked out at 6.93%.
The figure for `Cc1cc(CSCc2csc(CS(C)(=O)=O)n2)no1` is -2.49%; for `CC(=O)N1CCC(N[C@@H]2CC[C@@H]2NS(=O)(=O)c2cccnc2)CC1` it is 2.98%.
As for `Cc1ccccc1SC1CCN(C(=O)[C@@H]2C[C@@H](N)CN2)CC1`, the figure is -7.69%; as for `CCCn1ncc(-c2ccnc(NC3CCSC3)n2)c1C` (configuration not stated), 2.65%; as for `O=C(c1sccc1C1CC1)N1CCN(Cc2cscn2)CC1`, 1.97%.
The figure for `Cc1nc(-c2cccc(C(=O)N(C)CC(C)O)c2)cs1` (configuration not stated) is 2.68%; for `O=C(C[S+]([O-])Cc1c(Cl)cccc1Cl)N1CCc2sccc2C1` (configuration not stated) it is -7.23%.
As to `Cc1cc(C)n(CCCN(C)C(=O)C2COc3ccccc3C2)n1` (configuration not stated), the cytotoxicity at 10 µM is -5.95%.
As for `COc1cccc(CN(C)Cc2c(C)noc2C)c1OC`, the figure is 8.82%.
Regarding `CC(C)n1[nH]c(=O)c2c1NC(=O)CC2C1CCCCC1` (configuration not stated), the cytotoxicity at 10 µM is -12.9%.
The figure for `O=S(=O)(NC1CCC2(CC1)OCCO2)c1cccc(Br)c1` is -5.65%; for `Cn1cc(CN2Cc3cn(C)nc3C(COCC3CC3)C2)cn1` (configuration not stated) it is -69.8%; for `Cc1ccsc1C(=O)N1CCc2ncc(CN(C)C)n2CC1` it is -101%.
`CC(C)N1CCN(C(=O)C(C)n2cncn2)CC1` (configuration not stated): the cytotoxicity at 10 µM came out at 0.724%.
The figure for `Cc1ccc(C)c(CN2CCOC(c3noc(C)n3)C2)c1` (configuration not stated) is 5.12%.
The figure for `Cc1ccc(C)c(Oc2ccc(CNC(=O)C3CNC(=O)N3)cn2)c1` (configuration not stated) is 0.577%; for `COCCOCCNc1cncc(Br)c1` it is -1.33%; for `Cc1c(CC(=O)N2CCSCC2)nnn1-c1cccc(Cl)c1` it is -3.89%.
With `Cc1cccc(CN2C[C@@H]3CC[C@H]2CN(Cc2[nH]cnc2C)C3)n1`, the cytotoxicity at 10 µM is -3.43%.
As for `CCN1C(=O)[C@]2(CC[C@@H]3CN(C(=O)NCC(C)C)C[C@@H]32)N=C1C`, the figure is 9.16%.
The figure for `Cc1cc(C(=O)N(C)Cc2cccs2)nc(N2CCCC2)n1` is 7.85%; for `O=C(Nc1cccnc1N1CCSCC1)c1ccc2c(c1)OCO2` it is -6.14%; for `OC(CN1CCC(c2ccn[nH]2)CC1)c1ccc(F)cc1F` (configuration not stated) it is -17.9%.
On to `COC[C@@]12CC[C@@H](N3CCOCC3)C[C@H]1CCN(c1ncccc1Cl)C2`, for which the cytotoxicity at 10 µM was -13.2%.
The figure for `Cc1cccc(-c2nc(C)nn2CN2CCN(S(C)(=O)=O)CC2)c1` is 0.729%; for `O=C1NC2(CCNCC2)CC1c1cccnc1` (configuration not stated) it is 1.77%.
The figure for `Cc1cc(C(=O)Nc2ccn(CCCN3CCCC3)n2)no1` is -4.13%.
The figure for `CC(=O)N1CCCN(Cc2csc(-c3ncccn3)n2)CC1` is 7.08%.
Consider `OC1(CNc2cccc(F)c2)CCNCC1`, for which the cytotoxicity at 10 µM was 5.38%.
Turning to `CCC(CC)NC(=O)NCc1ccnc(-n2ccnc2C)c1`, the cytotoxicity at 10 µM was -1.21%.
As for `Cc1ccc(F)c(NS(=O)(=O)c2cc3c(c(C(=O)O)c2)OCCO3)c1`, the cytotoxicity at 10 µM was -5.32%.
Take `Cc1nn(C)c(C)c1-c1ccc(=O)n(C(C)C(=O)NC2CCCC2)n1` (configuration not stated): the cytotoxicity at 10 µM is 5.97%.
For `Cc1noc(CN2CCN(Cc3cccs3)CC2)n1`, the cytotoxicity at 10 µM was -6.23%.
As for `CN(C)C(=O)N1CCCC(C(=O)N(C)Cc2cnc(N)nc2)C1` (configuration not stated), the cytotoxicity at 10 µM was -2.81%.
As for `CCO[C@@H]1CC[C@H]2[C@H]1OCCN2C(=O)c1ccc(C)o1`, the figure is -149%; as for `O=C1NCCCCC1Sc1n[nH]c(=O)n1C1CC1` (configuration not stated), 5.24%; as for `N#Cc1ccc(SCCOCCO)c(Cl)c1`, 2.68%.
As for `CCOC(=O)C(C)NC(=O)CCSc1ccc(F)cc1` (configuration not stated), the figure is 9.13%.
As for `Cc1ccc(C2CCCCCN2Cc2cn(C)nc2C)cc1` (configuration not stated), the figure is -8.56%; as for `CCNC(=O)NCc1ccccc1NS(=O)(=O)c1ccccc1`, 8.27%; as for `CC(=O)NC(Cc1c[nH]c2cc(F)ccc12)C(=O)Nc1nncs1` (configuration not stated), 1.22%.
As to `COc1ccc2c(c1)CC(NCCCn1cc(C)cn1)CC2` (configuration not stated), the cytotoxicity at 10 µM was 18%.
The figure for `COCCN1CCCC(O)(CN2CCN(c3cc(C)ccn3)CC2)C1=O` (configuration not stated) is 0.622%.
As for `CN(C)c1cccc(C(=O)Nc2cnn(CC(N)=O)c2)c1`, the figure is 3.63%.
As for `CCC(=O)N1CCc2c(O)nc(C3CCCCN3C(=O)C3CC3)nc2C1` (configuration not stated), the figure is 3.3%.
For the molecule `CC(C)c1nn(C)c(N2CCOCC2)c1CNC(C)c1ccco1` (configuration not stated), the cytotoxicity at 10 µM is -5.93%.
As for `COc1ccc(CCN(C)C(=O)CN2C(=O)OC[C@@H]2C(C)C)cc1OC`, the figure is -11%; as for `CC(C)(O)CN1CCN(C(=O)c2cccnc2O)CC1`, -21.7%.
The figure for `CC(C)(C)C(=O)N1CCCC1c1cc(CO)[nH]n1` (configuration not stated) is 1.61%; for `COc1ccc2cc(NC(=O)CCCNc3ncccn3)cnc2c1` it is -50.5%.
As for `NC(=O)Cn1cc(NC(=O)N2CCC(c3ccccc3)CC2)cn1`, the figure is -7.69%; as for `CSCc1cc(F)ccc1CNC(=O)N1CCOCC1`, 8.06%.
For the molecule `O=C1CCC(=O)N1c1nn(Cc2ccccc2)cc1Cl`, the cytotoxicity at 10 µM was -14.4%.
As to `CN(C)CCn1cc(NC(=O)NC(C)(C)c2nccs2)cn1`, the cytotoxicity at 10 µM is -2.85%.
For `O=C(NCc1cccnc1-n1cncn1)c1ccncc1`, the cytotoxicity at 10 µM was found to be 5.91%.
The figure for `Cc1nccc(NCc2cncc3c2CCN(CCN(C)C)C3)n1` is -104%; for `CCCn1cc(NC2CCSCC2)cn1` it is -1.88%.
The figure for `CCc1nc(-c2ccc(NC(=O)N3CCOCC3)cc2)no1` is 5.48%; for `Cc1cc(NC(=O)CNCc2csc(-c3ncccn3)n2)ccc1Cl` it is -7.21%.
For `CN(c1cccnn1)[C@@H]1CC[C@@H]2CN(Cc3cccc(C(=O)O)c3)C[C@@H]21`, the cytotoxicity at 10 µM was 6.17%.
On to `CC(=O)N1CCC(c2cc(Nc3ncccn3)nc(C)n2)C1` (configuration not stated), for which the cytotoxicity at 10 µM was -27.7%.
The figure for `CCCC(=O)N1CCC2(CC1)CN(Cc1cccc(C)n1)C(=O)CO2` is -5.05%; for `CC(C)C(=O)N1CCCC(c2cncc(Oc3cccnc3)n2)C1` (configuration not stated) it is -2.83%; for `CN(Cc1ccccc1)C1(C(=O)O)Cc2ccccc2C1` it is 1.04%.
As for `F[C@@H]1CN(CC2CC2)C[C@@H]1OCc1nc2ccccc2o1`, the figure is 1.97%.
As for `CCN(CC)C1CCN(c2ncnc3c2CCN(C(=O)C2CC2)C3)C1` (configuration not stated), the figure is 1.52%; as for `C[C@@H]1CN(Cc2ccccc2F)CC(C(N)=O)O1` (some centres not stated), 1.95%; as for `Cc1ccc(C(NC(=O)CN2CCc3cncnc3C2)C2CC2)cc1` (configuration not stated), 9.31%.
Consider `CCN1CCN2CCCN(S(=O)(=O)c3ccc(S(C)(=O)=O)cc3)C2C1=O` (configuration not stated), for which the cytotoxicity at 10 µM came to 5.36%.
As for `CC(C)n1cc(CN2CCCN(C(=O)c3nccnc3N)CC2)cn1`, the figure is 7.13%; as for `COc1ccc(OC)c(C(O)CNC(=O)Nc2cccnc2OC)c1` (configuration not stated), -22.4%; as for `CCNC(c1cccnc1)c1ccc(F)c(F)c1` (configuration not stated), 1.03%.
As for `CN(Cc1cnn(C)c1)S(=O)(=O)N1CCc2ccccc2C1`, the figure is -6.47%; as for `COc1ccc(C(=O)N2C[C@@H](O)[C@H](NCCc3ncccc3C)C2)cc1`, -3.71%.
Turning to `COc1ncc(NCc2ccc(Cl)c(Cl)c2)cc1C(N)=O`, the cytotoxicity at 10 µM stood at 32.7%.
As for `Cc1cnc(C(=O)N2CCc3ncnc(C)c3CC2)cn1`, the figure is -6.51%.
As for `NC(=O)CCC1CCCN(c2ccc3c(Cl)ccnc3c2F)C1` (configuration not stated), the figure is 29.6%; as for `CCc1cc(NCCS(=O)(=O)N(C)C)nc(N2CCOCC2)n1`, 1.44%; as for `CN(Cc1ccc(O)cc1)C(=O)NCc1nnc2n1CCCCC2`, -11.1%.
Turning to `CC1=N[C@@]2(CC[C@@H]3CN(S(C)(=O)=O)C[C@@H]32)C(=O)N1CC(C)C`, the cytotoxicity at 10 µM was -71.3%.
